Data set [1] deals with Raji. The data set can be described thus: Inhibition of 12-O-tetradecanoylphorbol-13-acetate-induced EBV-early antigen activation in human Raji cells assessed as EA induction at 100 molar ratio after 48 hrs by immunofluorescence technique relative to 12-O-tetradecanoylphorbol-13-acetate. Format: cell-based. Also on record: scale not given: the % may be the effect or the level left. As to conditions: human gammaherpesvirus 4. The method, boiled down:
(§1)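 Raji cells were incubated for 48 h at 37 °C in medium with n-butyric acid (4 mM), TPA (32 pmol) and graded amounts of test compound. Smears were stained for EBV-EA by indirect immunofluorescence, and positive cells were counted among at least 500 cells. Assays were run in triplicate. Activity was expressed relative to the n-butyric acid plus TPA control, set as 100%.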

Data set [2] has as its system Raji. Kind of data set: Inhibition of 12-O-tetradecanoylphorbol-13-acetate-induced EBV-early antigen activation in human Raji cells assessed as EA induction at 10 molar ratio after 48 hrs by immunofluorescence technique relative to 12-O-tetradecanoylphorbol-13-acetate. Type of data set: cell-based. Details: scale not given: the % may be the effect or the level left. As to conditions: human gammaherpesvirus 4. The method in brief: as §1

Data set [3] is described as follows: Inhibition of 12-O-tetradecanoylphorbol-13-acetate-induced EBV-early antigen activation in human Raji cells after 48 hrs by immunofluorescence technique. Type of data set: cell-based, human gammaherpesvirus 4. The method in brief:
as §1

For a further data set, the system named is Paecilomyces variotii. The data set can be described thus: Antimicrobial activity against Paecilomyces variotii NBRC4855 after 3-5 days by broth dilution method. The note with it: NBRC4855, 3-5 days. On the technique in general: Broth dilution looks for growth in wells or tubes with falling amounts of substance.
The next data set deals with Candida albicans. The data set can be described thus: Antimicrobial activity against Candida albicans NBRC1060 after 24 hrs by broth dilution method. Format: functional. The note with it: NBRC1060, 24 h.
The test system of data set [4] is Raji. Kind of data set: Inhibition of 12-O-tetradecanoylphorbol-13-acetate-induced EBV-early antigen activation in human Raji cells assessed as EA induction at 500 molar ratio after 48 hrs by immunofluorescence technique relative to 12-O-tetradecanoylphorbol-13-acetate. Format: cell-based. Details: scale not given: the % may be the effect or the level left. As to conditions: human gammaherpesvirus 4. The method, boiled down: as §1

For a further data set, the system named is Bacillus subtilis. Kind of data set: Antimicrobial activity against Bacillus subtilis NBRC3134 after 24 hrs by broth dilution method. As to conditions: NBRC3134, 24 h. Type of data set: functional. The method, boiled down: (§2)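 Modified NCCLS broth dilution. A 50 µL aliquot of bacterial cells (10⁶/mL in 0.85% NaCl) was added to 1 mL Mueller-Hinton broth containing compound over a 0.1–100 range.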

In the next data set the test system is Aspergillus fumigatus. Kind of data set: Antimicrobial activity against Aspergillus fumigatus NBRC4400 after 3-5 days by broth dilution method. As to conditions: NBRC4400, 3-5 days.
For the next data set, the system named is Penicillium expansum. Kind of data set: Antimicrobial activity against Penicillium expansum NBRC8800 after 24 hrs by broth dilution method. Format: functional. As to conditions: NBRC8800, 24 h.
The subject of data set [5] is Saccharomyces cerevisiae. The data set can be described thus: Antimicrobial activity against Saccharomyces cerevisiae NBRC10114 after 24 hrs by broth dilution method. Type of data set: functional. The note with it: NBRC10114, 24 h.
Data set [6] concerns Raji. Kind of data set: Inhibition of 12-O-tetradecanoylphorbol-13-acetate-induced EBV-early antigen activation in human Raji cells assessed as EA induction at 1000 molar ratio after 48 hrs by immunofluorescence technique relative to 12-O-tetradecanoylphorbol-13-acetate. Type of data set: cell-based. As to conditions: human gammaherpesvirus 4. The method in brief:
as §1

In another data set the test system is Staphylococcus aureus. The data set can be described thus: Antimicrobial activity against Staphylococcus aureus NBRC13276 after 24 hrs by broth dilution method. As to conditions: NBRC13276, 24 h. Type of data set: functional. The method, boiled down:
as §2

The subject of a further data set is Escherichia coli. Kind of data set: Antimicrobial activity against Escherichia coli ATCC 11775 after 24 hrs by broth dilution method. Format: functional. The note with it: ATCC 11775, 24 h. The method, boiled down:
as §2

Another data set relates to Bacillus mycoides. The data set can be described thus: Antimicrobial activity against Bacillus mycoides ATCC 11778 after 24 hrs by broth dilution method. Type of data set: functional. As to conditions: ATCC 11778, 24 h. The method in brief: as §2
A further data set deals with Salmonella enteritidis. The data set can be described thus: Antimicrobial activity against Salmonella enteritidis OPS10 after 24 hrs by broth dilution method. Type of data set: functional, Salmonella enterica subsp. enterica serovar Enteritidis. The note with it: Salmonella enterica, OPS10, 24 h. The method, boiled down: as §2
Data set [7] in a line: Cytotoxicity against human Raji cells assessed as cell viability at 1000 molar ratio after 48 hrs by trypan blue staining. Type of data set: cell-based. As to conditions: read-out: Activity. The method in brief: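 Raji cells were exposed for 48 h at 37 °C to n-butyric acid (4 mM), TPA (32 pmol) and test compound, as in the EBV-EA induction setup. Viability of the treated cells was then measured by trypan blue staining.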

The subject of the next data set is Pseudomonas aeruginosa. Kind of data set: Antimicrobial activity against Pseudomonas aeruginosa NBRC13275 after 24 hrs by broth dilution method. Format: functional. The note with it: NBRC13275, 24 h. The method in brief:
as §2

A further data set concerns Naganishia albida. Kind of data set: Antimicrobial activity against Cryptococcus albidus NBRC0378 after 3-5 days by broth dilution method. The note with it: NBRC0378, 3-5 days.
Data set [8] can be described thus: Antiproliferative activity against human skin fibroblast after 72 hrs by trypan blue exclusion assay. Format: cell-based. The method, boiled down:
(§3)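 Cells were kept in DMEM with 10% fetal serum and exposed to four concentrations of compound for 72 h at 37 °C in humidified 5% CO₂. They were then stained with 0.25% trypan blue for 20 min, and viable cells were counted by light microscopy. IC₅₀ was derived from separate experiments run in triplicate.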

Data set [9] in a line: Anticancer activity against DMBA/TPA-induced skin cancer in mouse assessed as incidence of papilloma at 85 nmol administered before TPA challenge measured after 15 weeks. Type of data set: functional. The method in brief: (§4)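 Mouse two-stage skin model: DMBA 390 nmol in 0.1 mL acetone applied topically by pipet. One week later, the same skin site was painted with test compound (85 nmol in acetone) or acetone alone, 60 min before TPA (1.7 nmol). Tumor response was scored as the average number of papillomas per mouse and the percentage of mice bearing papillomas.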

Data set [10] is described as follows: Anticancer activity against DMBA/TPA-induced skin cancer in mouse assessed as incidence of papilloma at 85 nmol administered before TPA challenge measured after 20 weeks. Type of data set: functional. The method in brief: as §4
A short description of data set [11]: Anticancer activity against DMBA/TPA-induced skin cancer in mouse assessed as incidence of papilloma at 85 nmol administered before TPA challenge measured after 10 weeks. Format: functional. The method, boiled down:
as §4

A short description of data set [12]: Cytotoxicity against human Raji cells assessed as cell viability at 500 molar ratio after 48 hrs by trypan blue staining. Format: cell-based. As to conditions: read-out: Activity. The method in brief:
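Raji cells incubated 48 h at 37 °C in medium containing n-butyric acid (4 mM), TPA (32 pmol) and various amounts of test compound, as part of the EBV-EA activation inhibition assay. Viability of the treated cells was then assayed by trypan blue staining.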

The test system of another data set is Hepatocyte. The data set can be described thus: Antiproliferative activity against human hepatocytes after 72 hrs by trypan blue exclusion assay. Format: cell-based. The method, boiled down:
as §3

Data set [13] can be described thus: Anticancer activity against DMBA/TPA-induced skin cancer in mouse assessed as number of papillomas per mouse at 85 nmol administered before TPA challenge measured after 20 weeks. Type of data set: functional. The method, boiled down:
as §4

Data set [14] in a line: Antiproliferative activity against human MPC5 cells after 72 hrs by trypan blue exclusion assay. Format: cell-based. The note with it: MPC-5, 72 h. The method, boiled down:
as §3

The nature of data set [15]: Antiproliferative activity against human SVCT-M12 cells after 72 hrs by trypan blue exclusion assay. Format: cell-based. As to conditions: SVCT-M12, 72 h. The method in brief:
as §3

The nature of data set [16]: Antiproliferative activity against human Hs888Lu cells after 72 hrs by trypan blue exclusion assay. Format: cell-based. The method in brief: as §3
The test system of a further data set is MCF7. The data set can be described thus: Antiproliferative activity against human MCF7 cells after 72 hrs by trypan blue exclusion assay. Format: functional, cell-based. The note with it: MCF7, 72 h. The method, boiled down: as §3
In the next data set the test system is PC-3. Kind of data set: Antiproliferative activity against human PC3 cells after 72 hrs by trypan blue exclusion assay. Format: functional, cell-based. The note with it: PC-3, 72 h. The method in brief: as §3
Data set [17] relates to Saccharomyces cerevisiae. Kind of data set: Antimicrobial activity against Saccharomyces cerevisiae NBRC10114 after 3-5 days by broth dilution method. The note with it: NBRC10114, 3-5 days.
In the next data set the test system is A549. The data set can be described thus: Antiproliferative activity against human A549 cells after 72 hrs by trypan blue exclusion assay. Type of data set: functional, cell-based. The note with it: A549, 72 h. The method in brief: as §3

The values that follow come from ChEMBL document CHEMBL1152539, “Synthesis and evaluation of bioactive naphthoquinones from the Brazilian medicinal plant, Tabebuia avellanedae” (Bioorg Med Chem, 2009).

Values after ≈ are worked out from the molar mass of the structure shown.

The MIC is the least concentration at which growth counts as inhibited. By EC50 is commonly meant the concentration giving half of the maximal effect.

On to `C[C@@H](O)c1cc2c(o1)C(=O)c1c(O)cccc1C2=O`, for which the Activity in the data set with Raji [1] is 52.5%; with Raji [2], 76.3%; in the data set with Raji [4], 20.4%. In data set [3], this compound showed an IC50 of 201 mol ratio/32 pmol TPA. Moreover, the MIC with Paecilomyces variotii was 50 µg/mL (≈ 194 µM); against Candida albicans it was 25 µg/mL (≈ 96.8 µM); in the data set on Bacillus subtilis, 1.56 µg/mL (≈ 6.04 µM); with Aspergillus fumigatus, 25 µg/mL (≈ 96.8 µM); with Penicillium expansum, 50 µg/mL (≈ 194 µM); against Saccharomyces cerevisiae [5], 3.13 µg/mL (≈ 12.1 µM). In addition, the minimum inhibitory concentration (MIC) against Staphylococcus aureus was 6.25 µg/mL (≈ 24.2 µM); in the data set on Escherichia coli it was greater than 100 µg/mL; against Bacillus mycoides it was 1.56 µg/mL (≈ 6.04 µM); in the data set on Salmonella enteritidis, greater than 100 µg/mL; with Pseudomonas aeruginosa, greater than 100 µg/mL; against Naganishia albida it was 1.56 µg/mL (≈ 6.04 µM). The EA induction relative to TPA control in the data set on Raji [6] came to 4.2%. The viability at 48 h, 1000 molar ratio in data set [7] was found to be 60%.

With `CC(O)c1cc2c(o1)C(=O)c1cccc(O)c1C2=O` (racemic), the Activity in the data set on Raji [1] turned out to be 20.7%; with Raji [2], 52.9%; in the data set with Raji [4], 6.2%; in [9], 47%; in data set [10] it was 67%; in data set [11], 7%. Besides, the Activity in data set [13] stood at 3.9. In data set [3], the IC50 worked out at 34.9 mol ratio/32 pmol TPA. For the same compound, the 50% effective concentration (EC50) in data set [8] is 45400 nM; in the data set on Hepatocyte, 89300 nM. In addition, in the data set on Raji [6], the EA induction relative to TPA control turned out to be 0%. For the same compound, in data set [7], the viability at 48 h, 1000 molar ratio stood at 60%. Further, the viability at 48 h, 500 molar ratio in [12] came to 70%.

For the compound `CO[C@@]12[C@H](COC(N)=O)C3=C(C(=O)C(C)=C(N)C3=O)N1C[C@@H]1N[C@@H]12` [MITOMYCIN], the EC50 was determined as 2100 nM in data set [14]; 930 nM in data set [8]; 960 nM in data set [15]; 1460 nM with Hepatocyte; 560 nM in [16].

Turning to `CC(=O)c1cc2c(o1)C(=O)c1cccc(O)c1C2=O`, the Activity with Raji [1] stood at 23.7%; in the data set with Raji [2] it was 56%; in the data set with Raji [4] it was 7.1%. In addition, the IC50 in data set [3] is 37.2 mol ratio/32 pmol TPA; in the data set on MCF7 it was 780 nM; with PC-3, 840 nM; in the data set with A549 it was 2000 nM. Besides, the MIC against Paecilomyces variotii was 100 µg/mL (≈ 390 µM); against Candida albicans it was greater than 100 µg/mL; in the data set on Bacillus subtilis, 1.56 µg/mL (≈ 6.09 µM); against Aspergillus fumigatus, 100 µg/mL (≈ 390 µM); against Penicillium expansum it was 50 µg/mL (≈ 195 µM); against Staphylococcus aureus it was 1.56 µg/mL (≈ 6.09 µM). Also, the MIC with Escherichia coli is greater than 100 µg/mL; in the data set on Bacillus mycoides it was 0.78 µg/mL (≈ 3.04 µM); in the data set with Salmonella enteritidis it was greater than 100 µg/mL; with Saccharomyces cerevisiae [17], 1.56 µg/mL (≈ 6.09 µM); against Pseudomonas aeruginosa, greater than 100 µg/mL; against Naganishia albida it was 1.56 µg/mL (≈ 6.09 µM). Besides, the EA induction relative to TPA control in the data set on Raji [6] stood at 0%. Moreover, the EC50 in data set [15] and in data set [16] was 7700 nM in each case. Further, the viability at 48 h, 1000 molar ratio in [7] amounted to 60%.

Take `CC(C)=CCC1=C(O)C(=O)c2ccccc2C1=O` [LAPACHOL]: the Activity in the data set on Raji [1] is 65.2%; in the data set with Raji [2] it was 86.6%; with Raji [4], 32.8%. The IC50 in data set [3] was 311 mol ratio/32 pmol TPA; in the data set on MCF7, 10200 nM; with PC-3, 1970 nM; in the data set on A549, 4780 nM. Also, the EA induction relative to TPA control in the data set on Raji [6] is 8.9%. Moreover, in [7], the viability at 48 h, 1000 molar ratio was 50%. Moreover, the viability at 48 h, 500 molar ratio in data set [12] is 60%.
